Test results as given in PMC9950857 (RSC Advances, 2023).
Marks after values point to notes of the source that are not given here. Blank lines part the entries; values can stand above or below the compound they belong to.

Experiments:
pancreatic lipase [1] = molecular target: T1, pancreatic lipase (Sus scrofa, UniProt P00591); experiment: Fluorescence titration; assay type: binding; conditions: for ΔG: from fluorescence data; for Kd: K a (binding constant)
T1 sequence (P00591 1-450): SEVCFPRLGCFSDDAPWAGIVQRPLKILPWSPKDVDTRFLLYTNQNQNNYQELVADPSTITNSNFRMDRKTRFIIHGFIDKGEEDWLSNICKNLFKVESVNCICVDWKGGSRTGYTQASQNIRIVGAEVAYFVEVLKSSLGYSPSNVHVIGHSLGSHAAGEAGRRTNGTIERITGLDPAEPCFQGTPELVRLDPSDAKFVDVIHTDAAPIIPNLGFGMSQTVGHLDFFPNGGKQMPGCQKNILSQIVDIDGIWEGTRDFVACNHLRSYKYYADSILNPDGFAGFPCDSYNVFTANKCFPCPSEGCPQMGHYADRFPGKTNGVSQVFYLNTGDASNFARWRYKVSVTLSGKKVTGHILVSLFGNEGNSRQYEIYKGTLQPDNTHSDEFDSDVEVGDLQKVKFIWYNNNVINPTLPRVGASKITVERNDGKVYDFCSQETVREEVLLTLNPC
Summary of the method: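 Lipase held at 6.0×10^-6 M final with 0 to 4.2×10^-5 M final test compound, in 5.0×10^-2 M Tris–HCl pH 7.4. Spectra recorded at 277, 298 and 310 K: excitation 280 nm, emission 300–500 nm, slits 5 nm. Intensities corrected for inner-filter effect.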

pancreatic lipase [2] = molecular target: T1, pancreatic lipase; experiment: ITC analysis of HYP titrated into lipase; assay type: binding
Summary of the method: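 Calorimetric titration: 1.0×10^-4 M lipase in the cell, containing 1% ethanol, titrated with 1.0×10^-3 M test compound. Injections at 180 s intervals, stirring at 250 rpm; other solutions degassed. First injection discarded. Integrated heats corrected for dilution and fitted against molar ratio. ΔG from −RT lnKa; ΔS from ΔG = ΔH − TΔS.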

pancreatic lipase [3] = molecular target: T1, pancreatic lipase; experiment: Enzymatic assay of lipase activity; assay type: biochemical; conditions: for inhibition type: Lineweaver–Burk plots, 310 K, 405 nm, pNPC 2.0–3.6 × 10^−3 M
pancreatic lipase [4] = molecular target: T1, pancreatic lipase; experiment: Synchronous fluorescence spectroscopy; assay type: binding; conditions: HYP 4.2 × 10^−5 M, 298 K
pancreatic lipase [5] = molecular target: T1, pancreatic lipase; experiment: Time-resolved fluorescence measurements; assay type: binding; conditions: fluorescence titration and time-resolved fluorescence
Summary of the method: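 Fluorescence lifetimes of free lipase and of the lipase–test compound complex at 298 K. Excitation 280 nm, emission 345 nm. Decays analysed by tail fitting, with fits judged by χ². Average lifetime calculated as Σαiτi.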

pancreatic lipase [6] = molecular target: T1, pancreatic lipase; experiment: Fourier-transform infrared spectroscopy of lipase secondary structure; conditions: ratio of lipase to HYP increased from 1 : 0 to 1 : 4, FT-IR, 298 K
Summary of the method: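 FT-IR at 298 K: 128 scans at 4 cm⁻¹ resolution. Lipase at 2.0×10^-4 M, alone or with test compound at different ratios. Background, protein and compound spectra subtracted; samples scanned over 1700–1500 cm⁻¹. Amide bands analysed by peak fitting.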

lipase = conditions: cited from earlier work
pancreatic lipase [7] = molecular target: T1, pancreatic lipase; conditions: cited from earlier work
[8] = from fluorescence data at 277, 298, 310 K

K SV (Stern–Volmer quenching constant) (pancreatic lipase [1]; 277 K): 7.113 ± 0.029^a × 10^4 M^−1
KSV (pancreatic lipase [1]; 277 K): 7.113 ± 0.029 × 10^4 M^−1
n (Hill coefficient) (pancreatic lipase [1]; 277 K): 1.379
ΔG (pancreatic lipase [1]; 277 K): -8.32 kcal/mol
K SV (Stern–Volmer quenching constant) (pancreatic lipase [1]; 298 K): 6.826 ± 0.010^b × 10^4 M^−1
n (Hill coefficient) (pancreatic lipase [1]; 298 K): 1.337
ΔG (pancreatic lipase [1]; 298 K): -8.489 kcal/mol
K SV (Stern–Volmer quenching constant) (pancreatic lipase [1]; 310 K): 6.247 ± 0.060^b × 10^4 M^−1
KSV (pancreatic lipase [1]; 310 K): 6.247 ± 0.060 × 10^4 M^−1
binding constant (pancreatic lipase [1]; 310 K): 1.048e+06 M⁻¹
n (Hill coefficient) (pancreatic lipase [1]; 310 K): 1.286
ΔG (pancreatic lipase [1]; 310 K): -8.587 kcal/mol
Kd (pancreatic lipase [1]; 277 K): 0.283 µM
Kd (pancreatic lipase [1]; 298 K): 0.526 µM
Kd (pancreatic lipase [1]; 310 K): 0.954 µM
n values (pancreatic lipase [1]; at different temperatures (277, 298, 310 K)): greater than 1
ΔH (pancreatic lipase [1]; [8]): -6.085 kcal/mol
ΔS (pancreatic lipase [1]; [8]): 33.77 J mol^−1 K^−1
Kd (pancreatic lipase [2]): 6.35 µM
ΔG (pancreatic lipase [2]; ITC): -7.091 kcal/mol
ΔH (pancreatic lipase [2]; ITC): -5.569 kcal/mol
ΔS (pancreatic lipase [2]; ITC): 21.36 J mol^−1 K^−1
IC50 (pancreatic lipase [3]): 1920 µM
inhibition type (pancreatic lipase [3]): non-competitive inhibitor
decrease of Tyr residue fluorescence intensity (pancreatic lipase [4]; Δλ = 15 nm): 65.86%
decrease of Trp residue's fluorescence intensity (pancreatic lipase [4]; Δλ = 60 nm): 73.65%
quenching mechanism (pancreatic lipase [5]): static quenching
decrease of α-helix in lipase (pancreatic lipase [6]): 1.6%
SMILES: O=c1c(O[C@@H]2O[C@H](CO)[C@H](O)[C@H](O)[C@H]2O)c(-c2ccc(O)c(O)c2)oc2cc(O)cc(O)c12 [HYP, quercetin-3-O-β-D-galactoside]

SMILES: C[C@@H]1O[C@@H](Oc2c(-c3ccc(O)c(O)c3)oc3cc(O)cc(O)c3c2=O)[C@H](O)[C@H](O)[C@H]1O [quercetin 3-rhamnoside]
lipase inhibition (lipase): effective in lipase inhibition

inhibition type (pancreatic lipase [3]): competitive inhibition
SMILES: CCCCCCCCCCC[C@@H](C[C@@H]1OC(=O)[C@H]1CCCCCC)OC(=O)[C@H](CC(C)C)NC=O [orlistat, reference compound]
reversibility of inhibition (pancreatic lipase [7]): irreversible inhibition
